Columns and labels:
H4K12ac = test: Enrichment of H4K12ac in cells cultured in trichostatin A; format: cell-based; conditions: Figure S7H
BPTF PHD finger = test: Binding of short H3K4me3 peptide in the absence of DNA; parameters: species or system human; conditions: Figure S2D
BPTF bromodomain = BPTF bromodomain (Homo sapiens, UniProt Q12830); format: binding; conditions: GST-tagged bromodomain, peptide array on modified cellulose scaffold
In short: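 Each acetylated peptide sits on a cellulose membrane, e.g. H4 residues 11–25 carrying a single ε-amine acetyl-lysine. […] Control and replicate blots were run. Spots that stained on the blot were retested for binding in solution.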

[1] = system: PHD-bromo module F154A mutant; test: FPA of PHD-bromo mutant F154A with histone peptides; format: binding, human; conditions: Figure 4B
BPTF bromodomain V108A = test: ITC of H4K16ac peptide with BPTF bromodomain mutant V108A; format: binding, human; conditions: Kd outside of the accurately measurable range, Figure 5D
BPTF bromodomain Y147F = test: ITC of H4K16ac peptide with BPTF bromodomain mutant Y147F; format: binding, human; conditions: Kd outside of the accurately measurable range, Figure 5D
BPTF bromodomain W91A = test: ITC of H4K16ac peptide with BPTF bromodomain mutant W91A; format: binding, human; conditions: not reliably quantifiable, Figure 5E
BPTF bromodomain D101A = test: ITC of H4K16ac peptide with BPTF bromodomain mutant D101A; format: binding, human; conditions: not reliably quantifiable, Figure 5E

Molecule: CC(/C=C/C(=O)NO)=C\[C@@H](C)C(=O)c1ccc(N(C)C)cc1 [trichostatin A]
- enrichment of H4K12ac mark (H4K12ac): substantial enrichment of the mark

Molecule: H3K4me3 peptide: short H3K4me3[1–8] peptide used for the DNA ruler, tested without DNA
- binding of short peptide without DNA (BPTF PHD finger): bound effectively in the absence of DNA

Molecule: H4K16ac: histone H4 peptide (residues 11–25 on the array) acetylated on the ε-amine of lysine 16
- SPOT blot interaction / staining (BPTF bromodomain): reproducible staining
- peptide binding to F154A mutant [1]: abolishes bromodomain binding of H4K16ac
- H4K16ac binding by V108A bromodomain (BPTF bromodomain V108A): modest binding deficits
- H4K16ac binding by Y147F bromodomain (BPTF bromodomain Y147F): modest binding deficits
- H4K16ac binding by W91A bromodomain (BPTF bromodomain W91A): more severe loss of affinity
- H4K16ac binding by D101A bromodomain (BPTF bromodomain D101A): more severe loss of affinity

Molecule: H4K20ac: histone H4 peptide (residues 11–25 on the array) acetylated on the ε-amine of lysine 20
- SPOT blot interaction / staining (BPTF bromodomain): reproducible staining

Molecule: unmodified counterpart: unmodified histone H4 peptide, without acetylation [reference compound]
- SPOT blot interaction / staining (BPTF bromodomain): displayed no detectable signal above background
